hERG rescue – compounds protecting human hERG from proarrhythmic drug block. Q12809. CHO-hERG, FluxOR thallium flux, dofetilide IC70 present. activation (rescue from dofetilide block), less the hit threshold, % at 10 µM. hit rate 0.51% among 310,000. AID 1511;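 active = activation above the mean of controls blocked by dofetilide plus 5 SD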;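 also: thallium influx through hERG after potassium depolarization seen as dye fluorescence rise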
KCNQ1 pot – potentiates or activates the human KCNQ1 potassium channel | P51787 | CHO-K1 KCNQ1, thallium flux FluxOR fluorescence; hits give high values | B-score at 10 µM | hit rate 0.35% among 310,000 | AID 2648;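 active = fluorescence ratio B-score, a plate-corrected score, at least three library SD, with initial intensity B-score within 5 SD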
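Material: CHO-K1 cells stably expressing KCNQ1. Medium: assay buffer for compound exposure, DMSO matched across wells. Reagent: K+/Tl+ depolarizing stimulus. Compound dosing: single-concentration screen. Times: 37 °C overnight plating, 90-min dark dye load, 20-min compound pretreatment. Technique: FluxOR Tl+ flux fluorescence.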
KCNQ1 block – human KCNQ1 channel inhibition; CHO-K1 KCNQ1, FluxOR thallium flux fluorescence; hits give high values; P51787; AID 2642; hit rate 1.3% among 310,000; B-score at 10 µM;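 active = compounds whose thallium flux B-score, printed positive for inhibition, exceeds three library SD while starting fluorescence stays within three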;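 also: channel opened by potassium depolarization with thallium stimulus after 20 min compound exposure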
KCNK9 inh – blocks the human KCNK9 two-pore domain potassium channel | Q9NPC2 | HEK293 KCNK9, FluxOR thallium flux fluorescence; hits give low values | B-score at 10 µM | hit rate 1.2% among 310,000 | AID 488922;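 active = ratio B-score over 3 SD below the library mean, with starting fluorescence within 5 SD of its mean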;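 also: negative B-score means less thallium flux so channel inhibition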
Cl transport mod – modulates chloride dependent transport by human KCC2 | Q9H2X9 | KCC2 cells, thallium flux FluoZin-2 fluorescence | B-score of Tl+ flux slope (higher = more flux/activation; lower = inhibition) at 10 µM | hit rate 2.2% among 190,000 | AID 1456;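 active = thallium flux slope and its plate-corrected score both differing from the plate sample mean at a set confidence after two filtering rounds, in either direction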;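 also: slope of fluorescence scaled to starting intensity during 10 to 20 s after thallium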
Target sequence (Q9H2X9 whole entry, looked up): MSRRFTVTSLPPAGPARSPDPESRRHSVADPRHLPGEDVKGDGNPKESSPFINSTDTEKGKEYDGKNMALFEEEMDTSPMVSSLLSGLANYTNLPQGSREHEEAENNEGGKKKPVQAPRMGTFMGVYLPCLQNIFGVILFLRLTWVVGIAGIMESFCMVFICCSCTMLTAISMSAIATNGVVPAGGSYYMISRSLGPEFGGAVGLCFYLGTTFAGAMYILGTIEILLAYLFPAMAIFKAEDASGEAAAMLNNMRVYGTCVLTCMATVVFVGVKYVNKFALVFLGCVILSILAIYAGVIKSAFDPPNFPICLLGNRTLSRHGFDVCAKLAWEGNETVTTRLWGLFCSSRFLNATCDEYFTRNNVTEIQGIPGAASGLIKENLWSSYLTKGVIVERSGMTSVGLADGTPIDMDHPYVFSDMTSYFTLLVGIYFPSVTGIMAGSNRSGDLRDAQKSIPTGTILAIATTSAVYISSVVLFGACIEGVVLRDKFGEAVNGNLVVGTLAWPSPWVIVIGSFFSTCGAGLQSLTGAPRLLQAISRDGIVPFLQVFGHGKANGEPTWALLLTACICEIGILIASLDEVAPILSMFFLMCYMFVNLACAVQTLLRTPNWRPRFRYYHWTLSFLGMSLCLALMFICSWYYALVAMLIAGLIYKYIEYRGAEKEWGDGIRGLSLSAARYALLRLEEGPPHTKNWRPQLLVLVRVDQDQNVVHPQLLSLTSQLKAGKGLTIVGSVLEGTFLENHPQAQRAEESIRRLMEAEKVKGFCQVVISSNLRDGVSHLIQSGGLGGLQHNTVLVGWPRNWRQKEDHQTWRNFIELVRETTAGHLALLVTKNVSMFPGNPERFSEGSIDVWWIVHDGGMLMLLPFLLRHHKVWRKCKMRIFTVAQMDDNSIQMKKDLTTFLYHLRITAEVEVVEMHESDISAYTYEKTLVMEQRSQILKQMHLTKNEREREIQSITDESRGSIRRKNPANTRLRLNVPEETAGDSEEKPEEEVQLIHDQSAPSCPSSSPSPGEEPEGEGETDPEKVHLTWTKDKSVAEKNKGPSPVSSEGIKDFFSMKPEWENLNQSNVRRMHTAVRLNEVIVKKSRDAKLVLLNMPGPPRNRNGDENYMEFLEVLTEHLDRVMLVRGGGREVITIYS
KCNK3 block – human KCNK3 channel inhibition, primary screen | CHO-KCNK3 thallium flux, FluxOR fluorescence; hits give low values | hit rate 0.84% among 340,000 | B-score at 10 µM | AID 602410 | O14649;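 active = B-score under library mean minus 4 SD, starting fluorescence ratio at most library mean plus 5 SD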;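 also: more negative B-score means stronger inhibition of thallium flux through KCNK3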
KCC2 secondary – confirmation of human KCC2 transport modulators; shares compounds with Cl transport mod; HEK293-KCC2, thallium flux, FluoZin2 fluorescence; hits give high values; normalised thallium flux (F/F0 slope) at 10 µM; hit rate 15% among 3,700;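 active = thallium flux slope above the same plate's solvent-only control mean plus 3 SD; inconclusive = the two replicate wells disagree; inactive = no significant difference from solvent-only control wells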
KCC2 bumet counter – bumetanide-insensitive thallium flux in KCC2 cells with ouabain, counter-screen | HEK293-KCC2 + bumetanide/ouabain, thallium flux FluoZin2; hits give high values | normalized thallium flux at 10 µM | shares compounds with Cl transport mod | hit rate 49% among 3,700;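 active = thallium entry rate above the same plate's blocked-transporter control wells by more than 3 SD; inconclusive = the two repeat wells disagree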;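 also: raw slope of fluorescence over initial fluorescence between 10 and 20 s after thallium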
KCC2 secondary2 – KCC2 (human) modulation, second secondary assay; shares compounds with Cl transport mod; HEK293-KCC2, thallium flux FluoZin2 fluorescence; actives lie on both sides; F/F0 rise rate, 10–20 s post-thallium; normalized thallium flux at 10 µM; hit rate 23% among 3,700;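 active = thallium flux slope more than 3 SD above or below the plate's solvent-only control mean, mostly below; inconclusive = the two repeat wells disagreed; inactive = no significant shift from solvent-only controls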;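 also: raw slope with 0.1% DMSO as baseline and bumetanide as block control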
HEK293 Tl flux – parental HEK flux effect, counter-screen. shares compounds with Cl transport mod. HEK293 parental cells, thallium flux FluoZin2, ouabain; baseline-ratio fluorescence slope, 10–20 s after thallium. thallium flux rate (normalised fluorescence) at 10 µM. hit rate 46% among 3,700. AID 1716;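 active = thallium flux rate significantly above the same plate's solvent-only control wells, beyond their mean plus 3 SD; inconclusive = the two replicate wells gave conflicting results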
KCC2 ouabain – confirmation of human KCC2 modulators with ouabain; shares compounds with Cl transport mod; HEK293-KCC2, thallium flux FluoZin2 fluorescence; bidirectional: low = inhibitor, high = activator; raw Tl+ flux slope (below DMSO = inhibition, above = activation) at 10 µM; hit rate 48% among 3,700;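 active = thallium flux slope beyond 3 SD from same-plate DMSO control mean in most replicates, usually higher, sometimes lower; inconclusive = repeat tests gave conflicting results; inactive = no significant difference from controls in most replicates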;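 also: slope of initial-normalized fluorescence between seconds 10 and 20 after thallium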
HEK counter2 – counter-screen for KCC2 modulators: effect in parental HEK293 cells; shares compounds with Cl transport mod; thallium flux FluoZin-2 fluorescence slope; thallium flux slope at 10 µM; hit rate 33% among 3,700; AID 1718;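 active = thallium flux slope above the same plate's solvent-control mean plus 3 SD in both duplicate wells; inconclusive = duplicate wells that disagreed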;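 also: run without ouabain in cells lacking the KCC2 cotransporter; slope of fluorescence scaled to its starting value between 10 and 20 s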
Active calls of the source: *; i = inactive; ? = inconclusive; nt = no result shown. An excerpt weighted towards active compounds, which were near 4.1% of everything screened.

SMILES	hERG rescue	KCNQ1 pot	KCNQ1 block	KCNK9 inh	Cl transport mod	KCNK3 block	KCC2 secondary	KCC2 bumet counter	KCC2 secondary2	HEK293 Tl flux	KCC2 ouabain	HEK counter2
Cc1ccc(Nc2nc(Cl)nc(NC(C)(C)C)n2)cc1	-7	i	i	i	nt	i	nt	nt	nt	nt	nt	nt
O=C1NC(=S)S/C1=C/c1ccc(Oc2cnccn2)cc1	-6	i	i	i	nt	i	0.012*	0.038*	0.029	0.012*	0.037*	?
CC(C)Cn1c(SCC(=O)Nc2cccc(S(N)(=O)=O)c2)nc2ccccc2c1=O	-13	i	i	i	5.7*	i	0.0094	0.018*	0.03	0.0095*	?	0.011*
COc1ccc(CCN2CN(S(=O)(=O)c3ccc(C)cc3)c3nc4ccccc4nc32)cc1OC	-9	i	i	i	-1	i	nt	nt	nt	nt	nt	nt
CNS(=O)(=O)c1cccc2nsnc12	-6	i	i	i	0.14	i	0.0088	?	0.031	0.008	0.021	0.011
S=c1[nH]nc(C2CCCCC2)n1/N=C/c1c(Cl)cccc1Cl	-7	i	i	i	nt	i	nt	nt	nt	nt	nt	nt
O=C(CCNS(=O)(=O)c1ccccc1F)N1CCN(Cc2ccccc2)CC1	-16	i	i	i	nt	i	nt	nt	nt	nt	nt	nt
O=C(CSc1nnc(-c2ccncc2)n1Cc1ccco1)Nc1ccccc1Cl	-15	i	i	i	0.62	i	nt	nt	nt	nt	nt	nt
COc1ccc(NC(=O)CN2C(=O)NC3(CCCCCC3)C2=O)cc1Cl	nt	nt	nt	nt	nt	i	nt	nt	nt	nt	nt	nt
COc1ccc([C@H]2CC(=O)C=C(c3cccc(C(C)C)c3)C2)cc1OC	nt	nt	nt	nt	nt	i	nt	nt	nt	nt	nt	nt
Cc1ccc2[nH]cc(CCNC(=O)c3cccs3)c2c1	-12	i	i	i	nt	i	nt	nt	nt	nt	nt	nt
CC(C)n1nc(C(=O)Nc2nc3ccccc3[nH]2)c2ccccc2c1=O	-6	i	i	i	-4*	i	0.015	0.0037	0.025*	?	0.014	0.0088
COc1ccc(OCC(=O)N2CCCC(CO)(CCOc3ccccc3)C2)cc1 (stereo not drawn)	-5	i	i	i	nt	i	nt	nt	nt	nt	nt	nt
O=c1cc(-c2ccccc2)nc2cc(-c3ccco3)[nH]n12	-4	i	i	i	3.9*	i	?	0.014*	0.032	0.011*	?	0.0098
Cc1nn(-c2ccccc2)c(Cl)c1/C=N/NC(=O)c1cccc(S(=O)(=O)N2CCCC2)c1	0	i	i	i	0.32	i	nt	nt	nt	nt	nt	nt
Cc1ccc(Cn2c(SCC(N)=O)nc3c2c(=O)n(C)c(=O)n3C)cc1	-7	i	i	i	4.8*	i	0.0064	?	0.034	0.0075	0.019	0.011
O=C(O)CCC1(CCC(=O)O)CCCC(CCC(=O)O)(CCC(=O)O)C1=O	nt	nt	nt	nt	nt	i	nt	nt	nt	nt	nt	nt
Cc1nc2c(Br)c3nc(C(F)(F)F)[nH]c3c(Br)c2[nH]1	-7	i	i	i	-7.6*	i	0.0091	0.0063	0.037	0.0045	0.021	0.012
Cc1cc(OCC(=O)N2CCN(c3ccccn3)CC2)cc(C)c1Br	-19	i	i	i	nt	i	nt	nt	nt	nt	nt	nt
O=C(Nc1ccccc1N1CCCCC1)c1ncoc1-c1cccc(F)c1	-12	i	i	i	0.87	i	nt	nt	nt	nt	nt	nt
CC(=O)Nc1cccc(/C(C)=N/NC(=O)c2ccc(O)cc2)c1	-2	i	i	i	0.13	i	nt	nt	nt	nt	nt	nt
CC1(C)CC2CC(C)(CN2C(=O)c2cc(-c3ccc(O)cc3)on2)C1 (stereo not drawn)	-8	i	i	i	nt	i	nt	nt	nt	nt	nt	nt
O=S(=O)(NCc1csc(-c2cccs2)n1)c1ccc(Cl)cc1	-12	i	i	i	-5.1*	i	?	?	0.019*	0.005*	0.01*	?
CCCCC(=O)Nc1ccc(C(=O)NNC(=S)NC(=O)c2ccco2)cc1	-2	i	i	i	7.2*	i	0.011	0.031*	0.034	?	0.03*	?
Cn1ncc(Cl)c1C(=O)N1CCN(S(=O)(=O)c2ccc(Cl)s2)CC1	-6	i	i	i	nt	i	nt	nt	nt	nt	nt	nt
SMILES	hERG rescue	KCNQ1 pot	KCNQ1 block	KCNK9 inh	Cl transport mod	KCNK3 block	KCC2 secondary	KCC2 bumet counter	KCC2 secondary2	HEK293 Tl flux	KCC2 ouabain	HEK counter2
O=C(COc1ccccc1)NNC(=S)NC(=O)c1ccccc1	0	i	i	i	18*	i	0.007	0.045*	0.05*	0.039*	0.043*	0.041*
CCOC(=O)N1CCC(N2Cc3cccc(C(=O)Nc4ccc(CC)cc4)c3C2=O)CC1	-26	i	i	i	-0.056	i	nt	nt	nt	nt	nt	nt
COc1ccccc1C1CC(c2ccc(Cl)cc2)Nc2nc(N)nn21 (stereo not drawn)	-13	i	i	i	0.037	i	nt	nt	nt	nt	nt	nt
COc1ccc(C2CC(c3ccccc3)n3nc(NC(=O)c4cccs4)nc3N2)cc1 (stereo not drawn)	-10	i	i	i	-3.3*	i	0.0073	0.0067	0.032	0.0078	0.018	0.011
COC1=C/C(=C/c2c(N)n3cc(C)sc3nc2=O)C=CC1=O	-2	i	i	i	-6.6*	i	0.0038*	-0.0015*	0.017*	0.0028*	0.008*	0.006*
Cc1ccc(S(=O)(=O)c2ccc(C)cc2)cc1	-3	i	i	i	0.22	i	nt	nt	nt	nt	nt	nt
c1ccc(-c2nc3ccccc3[nH]2)cc1	-4	i	i	i	nt	i	nt	nt	nt	nt	nt	nt
O=C(NC(=S)Nc1ccc(CN2CCCCC2)cc1)c1cc2ccccc2o1	-1	i	i	i	13*	i	0.0067	0.017*	0.05*	0.031*	0.033*	0.032*
S=C(NCCc1ccccc1)NN=C1CCCCCC1	-3	i	i	i	9.4*	i	0.0076	0.016*	0.035	?	?	0.012
CC(C#N)Sc1ncnc2sc3c(c12)CCC3 (stereo not drawn)	-8	i	i	i	4.2*	i	?	0.032*	0.033	0.017*	0.022	0.013*
COc1ccccc1N1C(=S)N=C(Nc2c(C)cccc2C)C12CCCC2	-6	i	i	i	6.2*	i	0.011	0.048*	0.035	0.015*	0.025	0.012*
